Test results taken from ChEMBL document CHEMBL2029214, “Radiosynthesis and evaluation of an (18)F-labeled positron emission tomography (PET) radioligand for brain histamine subtype-3 receptors based on a nonimidazole 2-aminoethylbenzofuran chemotype” (J Med Chem, 2012).

How the values were obtained:
Brain [1] = experiment: Drug uptake in FVB mouse whole brain at 73+/-29 uCi, iv at 90 mins by PET imaging; type: ADME, organism-based; details: in vivo, 1.5 h
Procedure, shortened: (§1)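 Dynamic microPET ran 120 min with frames of 20 s to 20 min, without attenuation or scatter correction. Decay-corrected whole-brain curves expressed as SUV = (%ID/cm3) × (g body weight).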

Brain [2] = experiment: Drug uptake in FVB mouse whole brain at 73+/-29 uCi, iv administered 30 mins post-ciproxifan treatment measured at 4.5 mins by PET imaging; type: ADME, organism-based; details: in vivo, 0.075 h; procedure, shortened: as §1
Brain [3] = experiment: Drug uptake in FVB mouse whole brain at 73+/-29 uCi, iv administered 30 mins post-(R)-(4-fluorophenyl)(2-(2-(2-methylpyrrolidin-1-yl)ethyl)benzofuran-5-yl)methanone treatment measured at 90 mins by PET imaging; type: ADME, organism-based; details: in vivo, 1.5 h; procedure, shortened: as §1
Brain [4] = experiment: Drug uptake in FVB mouse whole brain at 73+/-29 uCi, iv administered 30 mins post-(R)-(2-(2-(2-methylpyrrolidin-1-yl)ethyl)benzofuran-5-yl)(4-nitrophenyl)methanone treatment measured at 90 mins by PET imaging; type: ADME, organism-based; details: in vivo, 1.5 h; procedure, shortened: as §1
Hippocampus [5] = experiment: Drug uptake in rhesus monkey hippocampus at 3.91+/-0.46 mCi, iv by PET imaging; type: ADME, organism-based, Macaca mulatta; details: in vivo
Procedure, shortened: (§2)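 Male rhesus monkeys (7.3 ± 0.8 kg; n = 4 baseline), ketamine 10 mg/kg i.m. then 1.5% isoflurane in O2. […] [18F]ligand given i.v. Focus 220 microPET, 180 min (one scan 120 min), 45 frames 30 s–5 min, scatter/attenuation corrected, decay-corrected; template-normalized regions; uptake as SUV.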

[6] = Drug uptake in rhesus monkey thalamus at 3.91+/-0.46 mCi, iv by PET imaging; type: ADME, organism-based, Macaca mulatta; details: in vivo; procedure, shortened: as §2
Striatum [7] = experiment: Drug uptake in rhesus monkey striatum at 3.91+/-0.46 mCi, iv at 180 mins by PET imaging; type: ADME, organism-based, Macaca mulatta; details: in vivo, 3 h; procedure, shortened: as §2
[8] = Drug uptake in rhesus monkey frontal cortex at 3.91+/-0.46 mCi, iv at 180 mins by PET imaging; type: ADME, organism-based, Macaca mulatta; details: in vivo, 3 h; procedure, shortened: as §2
[9] = Drug uptake in rhesus monkey cerebellum at 3.91+/-0.46 mCi, iv at 180 mins by PET imaging; type: ADME, organism-based, Macaca mulatta; details: in vivo, 3 h
Hippocampus [10] = experiment: Drug uptake in rhesus monkey hippocampus at 3.91+/-0.46 mCi, iv at 180 mins by PET imaging; type: ADME, organism-based, Macaca mulatta; details: in vivo, 3 h; procedure, shortened: as §2
[11] = Drug uptake in rhesus monkey thalamus at 3.91+/-0.46 mCi, iv at 180 mins by PET imaging; type: ADME, organism-based, Macaca mulatta; details: in vivo, 3 h; procedure, shortened: as §2
[12] = Drug uptake in rhesus monkey skull at 3.91+/-0.46 mCi, iv at 180 mins by PET imaging; type: ADME, organism-based, Macaca mulatta; details: in vivo, 3 h
Striatum [13] = experiment: Drug uptake in rhesus monkey striatum at 3.91+/-0.46 mCi, iv administered 30 mins post-ciproxifan treatment measured at 180 mins by PET imaging; type: ADME, organism-based, Macaca mulatta; details: in vivo, 3 h; procedure, shortened: as §2
[14] = Drug uptake in rhesus monkey frontal cortex at 3.91+/-0.46 mCi, iv administered 30 mins post-ciproxifan treatment measured at 180 mins by PET imaging; type: ADME, organism-based, Macaca mulatta; details: in vivo, 3 h; procedure, shortened: as §2
[15] = Drug uptake in rhesus monkey cerebellum at 3.91+/-0.46 mCi, iv administered 30 mins post-ciproxifan treatment measured at 180 mins by PET imaging; type: ADME, organism-based, Macaca mulatta; details: in vivo, 3 h
Hippocampus [16] = experiment: Drug uptake in rhesus monkey hippocampus at 3.91+/-0.46 mCi, iv administered 30 mins post-ciproxifan treatment measured at 180 mins by PET imaging; type: ADME, organism-based, Macaca mulatta; details: in vivo, 3 h; procedure, shortened: as §2
[17] = Drug uptake in rhesus monkey thalamus at 3.91+/-0.46 mCi, iv administered 30 mins post-ciproxifan treatment measured at 180 mins by PET imaging; type: ADME, organism-based, Macaca mulatta; details: in vivo, 3 h; procedure, shortened: as §2
Striatum [18] = experiment: Drug uptake in rhesus monkey striatum at 3.91+/-0.46 mCi, iv administered 30 mins post-(R)-(4-fluorophenyl)(2-(2-(2-methylpyrrolidin-1-yl)ethyl)benzofuran-5-yl)methanone treatment measured up to 180 mins by PET imaging; type: ADME, organism-based, Macaca mulatta; details: in vivo; procedure, shortened: as §2
[19] = Drug uptake in rhesus monkey frontal cortex at 3.91+/-0.46 mCi, iv administered 30 mins post-(R)-(4-fluorophenyl)(2-(2-(2-methylpyrrolidin-1-yl)ethyl)benzofuran-5-yl)methanone treatment measured up to 180 mins by PET imaging; type: ADME, organism-based, Macaca mulatta; details: in vivo
[20] = Drug uptake in rhesus monkey cerebellum at 3.91+/-0.46 mCi, iv administered 30 mins post-(R)-(4-fluorophenyl)(2-(2-(2-methylpyrrolidin-1-yl)ethyl)benzofuran-5-yl)methanone treatment measured up to 180 mins by PET imaging; type: ADME, organism-based, Macaca mulatta; details: in vivo
Hippocampus [21] = experiment: Drug uptake in rhesus monkey hippocampus at 3.91+/-0.46 mCi, iv administered 30 mins post-(R)-(4-fluorophenyl)(2-(2-(2-methylpyrrolidin-1-yl)ethyl)benzofuran-5-yl)methanone treatment measured up to 180 mins by PET imaging; type: ADME, organism-based, Macaca mulatta; details: in vivo; procedure, shortened: as §2
[22] = Drug uptake in rhesus monkey thalamus at 3.91+/-0.46 mCi, iv administered 30 mins post-(R)-(4-fluorophenyl)(2-(2-(2-methylpyrrolidin-1-yl)ethyl)benzofuran-5-yl)methanone treatment measured up to 180 mins by PET imaging; type: ADME, organism-based, Macaca mulatta; details: in vivo; procedure, shortened: as §2
[23] = Drug uptake in rhesus monkey skull at 3.91+/-0.46 mCi, iv administered 30 mins post-(R)-(4-fluorophenyl)(2-(2-(2-methylpyrrolidin-1-yl)ethyl)benzofuran-5-yl)methanone treatment measured up to 180 mins by PET imaging; type: ADME, organism-based, Macaca mulatta; details: in vivo
[24] = Metabolic stability in monkey whole blood assessed as compound remaining after 2.5 hrs by radio-HPLC; type: ADME, tissue-based, Macaca mulatta; details: rhesus monkey, read-out: Stability
Procedure, shortened: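 [18F]Radioligand was incubated in monkey whole blood at room temperature for 2.5 h in vitro, n = 6. Unchanged fraction was measured by radio-HPLC on reverse-phase C18 in a radial compression module, eluted at 2.0 mL/min with MeOH:H2O:Et3N (85:15:0.1).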

[25] = Metabolic stability in monkey plasma assessed as compound remaining after 2.5 hrs by radio-HPLC; type: ADME, cell-free, Macaca mulatta; details: rhesus monkey, read-out: Stability
Procedure, shortened: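 Radioligand incubated in monkey plasma in vitro at room temperature for 2.5 h; percent unchanged by reverse-phase radio-HPLC (C18 radial compression, MeOH:H2O:Et3N 85:15:0.1, 2.0 mL/min); n = 6.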

Plasma [26] = experiment: Drug metabolism in rhesus monkey plasma assessed as decrease in unchanged compound at 3.87 mCi, iv by radio-HPLC; type: ADME, organism-based, Macaca mulatta; details: in vivo
Plasma [27] = experiment: Drug metabolism in rhesus monkey plasma assessed as decrease in unchanged compound at 3.87 mCi, iv administered 30 mins post-ciproxifan treatment by radio-HPLC; type: ADME, organism-based, Macaca mulatta; details: in vivo, 0.5 h
Plasma [28] = experiment: Drug metabolism in rhesus monkey plasma assessed as decrease in unchanged compound at 3.87 mCi, iv administered 30 mins post-(R)-(4-fluorophenyl)(2-(2-(2-methylpyrrolidin-1-yl)ethyl)benzofuran-5-yl)methanone treatment by radio-HPLC; type: ADME, organism-based, Macaca mulatta; details: in vivo, 0.5 h
Plasma [29] = experiment: Drug metabolism in rhesus monkey plasma assessed as radiometabolite formation at 3.87 mCi, iv by radio-HPLC; type: ADME, organism-based, Macaca mulatta; details: in vivo
Plasma [30] = experiment: Drug metabolism in rhesus monkey plasma assessed as radiometabolite formation at 3.87 mCi, iv administered 30 mins post-ciproxifan treatment by radio-HPLC; type: ADME, organism-based, Macaca mulatta; details: in vivo, 0.5 h
Plasma [31] = experiment: Drug metabolism in rhesus monkey plasma assessed as radiometabolite formation at 3.87 mCi, iv administered 30 mins post-(R)-(4-fluorophenyl)(2-(2-(2-methylpyrrolidin-1-yl)ethyl)benzofuran-5-yl)methanone treatment by radio-HPLC; type: ADME, organism-based, Macaca mulatta; details: in vivo, 0.5 h
[32] = Unbound fraction in rhesus monkey plasma at 3.91+/-0.46 mCi, iv by ultrafiltration; type: ADME, organism-based, Macaca mulatta
Procedure, shortened: (§3)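 Arterial plasma from monkeys scanned at baseline or 30 min after unlabeled ligand (1.0 mg/kg i.v.) pretreatment; free fraction of [18F]ligand measured by ultrafiltration, each plasma sample in triplicate.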

[33] = Unbound fraction in rhesus monkey plasma at 3.91+/-0.46 mCi, iv administered 30 mins post-(R)-(4-fluorophenyl)(2-(2-(2-methylpyrrolidin-1-yl)ethyl)benzofuran-5-yl)methanone treatment by ultrafiltration; type: ADME, organism-based, Macaca mulatta; procedure, shortened: as §3
Brain [34] = experiment: Drug metabolism in rhesus monkey brain assessed as radiodefluorination at 3.91 mCi, iv by PET; details: in vivo

SUV (Brain [1]): 2.3
SUV (Brain [2]): 1.98
SUV (Brain [3]): < 1.2
SUV (Brain [4]): < 1.2
Drug uptake (Hippocampus [5]): Active
Drug uptake [6]: Active
Drug uptake (Striatum [7]): Not Active
Drug uptake [8]: Not Active
Drug uptake [9]: Not Active
Drug uptake (Hippocampus [10]): Not Active
Drug uptake [11]: Not Active
Drug uptake [12]: Not Active
Drug uptake (Striatum [13]): Not Active
Drug uptake [14]: Not Active
Drug uptake [15]: Active
Drug uptake (Hippocampus [16]): Not Active
Drug uptake [17]: Not Active
Drug uptake (Striatum [18]): Not Active
Drug uptake [19]: Not Active
Drug uptake [20]: Not Active
Drug uptake (Hippocampus [21]): Not Active
Drug uptake [22]: Not Active
Drug uptake [23]: Not Active
remaining at 2.5 h [24]: 98.4%
remaining at 2.5 h [25]: 99.2%
Drug metabolism (Plasma [26]): Active
Drug metabolism (Plasma [27]): Active
Drug metabolism (Plasma [28]): Active
Drug metabolism (Plasma [29]): Active
Drug metabolism (Plasma [30]): Active
Drug metabolism (Plasma [31]): Active
fraction unbound [32]: 0.0208
fraction unbound at 0.5 h [33]: 0.014
Drug metabolism (Brain [34]): Not Active
SMILES: C[C@@H]1CCCN1CCc1cc2cc(C(=O)c3ccc([18F])cc3)ccc2o1
